As a reminder, the EC50 is the concentration needed to bring the measured effect to its halfway point. One may read the IC50 as the concentration that gives 50% inhibition.

Results on three molecules are retold here after paper PMC7195875 (Science signaling, 2018).

One experiment has as its system RAW264.7 cells. Kind of experiment: Toxicity. The format is cell-based, mouse. The conditions noted are these: read-out: TLR9 Toxicity EC50, Table 1.
Experiment [1] concerns the target T1, full length human estrogen receptor α (Homo sapiens, UniProt P03372).
T1 sequence (P03372 1-595): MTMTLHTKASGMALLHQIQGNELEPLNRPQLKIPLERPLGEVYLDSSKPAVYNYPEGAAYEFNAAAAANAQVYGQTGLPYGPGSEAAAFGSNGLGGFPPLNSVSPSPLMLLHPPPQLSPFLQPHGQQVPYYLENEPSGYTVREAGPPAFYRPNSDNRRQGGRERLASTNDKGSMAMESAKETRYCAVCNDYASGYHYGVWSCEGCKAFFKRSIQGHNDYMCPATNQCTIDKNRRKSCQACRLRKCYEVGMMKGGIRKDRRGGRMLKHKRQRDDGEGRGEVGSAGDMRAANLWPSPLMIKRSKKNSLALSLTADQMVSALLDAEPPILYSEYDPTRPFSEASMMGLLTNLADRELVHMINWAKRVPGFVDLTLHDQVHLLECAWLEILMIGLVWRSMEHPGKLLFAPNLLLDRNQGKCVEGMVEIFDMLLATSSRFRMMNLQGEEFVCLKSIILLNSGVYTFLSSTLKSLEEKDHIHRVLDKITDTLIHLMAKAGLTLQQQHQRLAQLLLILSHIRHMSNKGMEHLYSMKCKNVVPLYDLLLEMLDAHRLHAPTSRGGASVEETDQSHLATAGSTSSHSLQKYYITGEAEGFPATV
Kind of experiment: Competitive radiometric estrogen receptor binding assay, ERα. Conditions: relative binding affinity, estradiol = 100.

Experiment [2] addresses full length human estrogen receptor β (Homo sapiens, UniProt Q92731). Kind of experiment: Competitive radiometric estrogen receptor binding assay, ERβ. Conditions: relative binding affinity, estradiol = 100.
The next experiment concerns the target TIRAP-GyrB (UniProt P0AES6+Q99JY1). Kind of experiment: NF-κB luciferase reporter, TIRAP-GyrB HEK293T cells, coumermycin-induced. The format is cell-based, human. In outline:
(§1)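 HEK293T NF-κB luciferase reporter clones carried three NF-κB sites and GyrB fusions introduced by viral transduction with antibiotic selection. Cells received 100 nM coumermycin A1 plus test compound at 10 concentrations (56 μM–2.8 nM) in triplicate, 0.24% final DMSO. After 24 h, AlamarBlue (1 h, 37 °C) measured viability, then SteadyLite luminescence. Values were normalised to coumermycin alone (0%) and coumermycin + 30 μM PS-1145 (100%).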
(In general: A reporter such as luciferase makes a cellular process visible.)

For the next experiment, the target named is MyD88-GyrB (UniProt P0AES6+Q99836). Kind of experiment: NF-κB luciferase reporter, MyD88-GyrB HEK293T cells, coumermycin-induced. The format is cell-based, human. The procedure, abridged: as §1
Experiment [3] deals with TLR9. Kind of experiment: CpG-DNA-induced TNFα release from primary macrophages. The format is cell-based, mouse. Conditions: six hours. The procedure, abridged: (§2)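 Macrophages came from bone marrow of female C57BL/6 mice, grown 6 d in DMEM with 10% FCS and 30% L-cell-conditioned medium. Cells were stimulated with the respective agonist for 6 h alongside graded test compound concentrations. TNFα in supernatants was measured by ELISA. Means ± SD of 3 independent experiments.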

For experiment [4], the system named is TLR7. Kind of experiment: R848-induced TNFα release from primary macrophages. It counts as cell-based, mouse. The conditions noted are these: six hours. In outline:
as §2

The test system of another experiment is TLR2. Description: Pam3Cys-induced TNFα release from primary macrophages. The format is cell-based, mouse. The conditions noted are these: six hours. In outline:
as §2

For the next experiment, the system named is TLR4. Description: LPS-induced TNFα release from primary macrophages. It counts as cell-based, mouse. Conditions: six hours. The procedure, abridged: as §2
Experiment [5] relates to Dectin-1. Kind of experiment: Curdlan-induced TNFα release from primary macrophages. The conditions noted are these: six hours. The format is cell-based, mouse. In outline: as §2
In experiment [6] the test system is TLR9. Description: Western blot of IκBα degradation and MAPK phosphorylation after CpG-DNA. The format is cell-based, mouse. The procedure, abridged:
(§3)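 Bone-marrow macrophages (6 d culture in L-cell-conditioned medium) were stimulated with the respective agonist with or without test compound. Lysates were immunoblotted for the indicated signaling proteins, with total p38 as loading control. Blots are representative of 3 independent experiments.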
A general note: In western blotting, separated proteins are transferred to a membrane and probed.

The test system of experiment [7] is TLR7. Description: Western blot of NF-κB- and MAPK-pathway activation after R848. It counts as cell-based, mouse. In outline:
as §3

Experiment [8] relates to Dectin-1. Kind of experiment: Western blot of signaling after Curdlan. It counts as cell-based, mouse. In outline:
as §3

The target of a further experiment is MyD88 signaling complex (UniProt P0AES6+Q99836). It counts as cell-based, mouse. The conditions noted are these: 10 μM MPP, 1 μM CpG-DNA, RAW264.7. In outline:
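RAW264.7 cells stably expressing FLAG-MyD88-GyrB were SILAC-labelled (light/medium/heavy) in Arg/Lys-free RPMI with 10% dialysed FBS. Heavy cells got 10 μM test compound for 20 min; medium and heavy were then stimulated with 1 μM CpG-DNA for 60 min. […] Quantitative MS gave fold-change versus unstimulated cells, with unique peptides counted.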

A further experiment deals with MyD88 homodimerization (UniProt P0AES6+Q99836). Kind of experiment: Co-immunoprecipitation with MyD88-GyrB in RAW264.7 cells. The format is cell-based, mouse. Conditions: co-IP.
For experiment [9], the target named is TIR-domain of MyD88 / full length MyD88 (Homo sapiens, UniProt Q99836). Kind of experiment: Co-IP of MyD88 TIR-domain with full-length MyD88 in HEK293T cells. The format is cell-based. In outline: (§4)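 HEK293T cells were transfected by Lipofectamine with epitope-tagged MyD88: FLAG full-length plus HA-TIR domain or DD domain. Test compound or DMSO was added 7 h post-transfection, and cells were lysed at 20 h for 20 min at 4 °C in HEPES pH 7.5 buffer with 0.5% NP-40. Cleared lysates underwent FLAG M2 resin IP for 1 h at 4 °C, then immunoblotting with densitometry. Blots represent 4 independent experiments.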

For experiment [10], the target named is DD-domain of MyD88 / full length MyD88 (Homo sapiens, UniProt Q99836). Description: Co-IP of MyD88 DD-domain with full-length MyD88 in HEK293T cells. The format is cell-based. In outline:
as §4

In a further experiment the test system is R848-induced PBMC. Conditions: read-out: IC50 on R848-induced PBMC; cited from earlier work.
Experiment [11] relates to IL-1β-induced NF-κB activity. Conditions: read-out: IC50 for IL-1β-induced NF-κB activity; cited from earlier work.

full length human estrogen receptor β, sequence (Q92731 whole entry): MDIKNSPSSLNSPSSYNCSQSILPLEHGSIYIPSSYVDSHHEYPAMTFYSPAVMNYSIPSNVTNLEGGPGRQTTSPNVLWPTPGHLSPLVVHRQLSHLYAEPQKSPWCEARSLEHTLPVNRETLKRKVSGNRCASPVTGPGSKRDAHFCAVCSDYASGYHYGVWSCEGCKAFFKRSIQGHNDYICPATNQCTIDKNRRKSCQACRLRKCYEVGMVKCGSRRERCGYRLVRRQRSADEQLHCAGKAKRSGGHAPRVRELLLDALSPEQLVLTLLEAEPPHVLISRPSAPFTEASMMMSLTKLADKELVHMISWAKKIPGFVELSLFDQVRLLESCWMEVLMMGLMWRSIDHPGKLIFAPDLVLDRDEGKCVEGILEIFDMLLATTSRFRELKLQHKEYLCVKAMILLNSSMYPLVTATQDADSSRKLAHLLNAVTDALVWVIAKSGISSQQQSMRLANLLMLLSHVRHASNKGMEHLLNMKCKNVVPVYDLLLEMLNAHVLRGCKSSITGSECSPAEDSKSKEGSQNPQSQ

Turning to `Cc1c(-c2ccc(O)cc2)nn(-c2ccc(O)cc2)c1-c1ccc(OCCN2CCCCC2)cc1` [MPP, methyl-piperidino-pyrazole], the half-maximal effective concentration (EC50) in the experiment on RAW264.7 cells amounted to 13.2 ± 2.4 µM. Also, the “RBA ERα” value in experiment [1] was found to be 12 ± 2. In addition, in [2], the “RBA ERβ” value is reported as 0.05 ± 0.01. On TIRAP-GyrB, the “inhibition of TIRAP-mediated NF-κB activity” value is listed as “low μM concentrations”. Moreover, the “inhibition of MyD88-mediated NF-κB activity” value against MyD88-GyrB is reported as “low μM concentrations”. Also, the “TNFα release, CpG-DNA (TLR9)” value in the experiment on TLR9 [3] is “interfered with TNFα release”. In the experiment on TLR7 [4], the “TNFα release, Resiquimod (R848; TLR7)” value is listed as “interfered with TNFα release”. The “TNFα release, Pam3Cys (TLR2)” value with TLR2 is on record as “interfered with TNFα release”. The “TNFα release, LPS (TLR4)” value in the experiment on TLR4 is given as “interfered with TNFα release”. Besides, the “TNFα release induced by Curdlan” value with Dectin-1 [5] was “did not reduce TNFα release”. Moreover, in the experiment on TLR9 [6], the “block of IκBα degradation and MAPK phosphorylation after CpG-DNA” value is reported as “almost completely”. Moreover, the “block of NF-κB- and MAPK-pathway activation downstream of R848” value in the experiment on TLR7 [7] is “not completely”. For the same molecule, the Curdlan-induced cell activation result in the experiment on Dectin-1 [8] is reported as “remained largely unaffected”. In addition, at MyD88 signaling complex, the “recruitment of activation-dependent MyD88-interacting proteins, including IRAK4” value is on record as “almost completely blocked recruitment”. Moreover, the “recruitment of endogenous MyD88 and IRAK4 to GyrB-MyD88” value at MyD88 homodimerization is “inhibited recruitment of endogenous MyD88 and IRAK4”. The “interaction of the TIR-domain with full length MyD88” value in [9] is reported as “strongly reduced”. The “interaction of the DD-domain with full length MyD88” value in experiment [10] was “but not the DD-domain”.
As for `CC[C@@H]1[C@H](F)C(=O)N[C@@H]1COc1nccc2cc(C(N)=O)c(OC)cc12` [Pf-06650833, 1-{[(2S,3S,4S)-3-Ethyl-4-fluoro-5-oxopyrrolidin-2-yl]methoxy}−7-methoxyisoquinoline-6-carboxamide], in the experiment with R848-induced PBMC, the IC50 was 0.0024 µM.
`NC(=O)[C@H]1CCS[C@@H]2C[C@]3(CCCN3C(=O)Cc3ccc(NC(=O)COc4ccc(Cl)cc4Cl)cc3)C(=O)N12` [ST2825]: in experiment [11], the concentration for half-maximal inhibition (IC50) is above 10 µM.
